# Activity calls are given as the source filed them. The rule behind the calls is not given here.
# How the values were obtained:
# Staphylococcus aureus [1] = experiment: Antibacterial activity against methicillin-susceptible Staphylococcus aureus 60/05 isolates after 18 hrs; assay type: functional
# How it was run: (§1)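 Agar-dilution MIC on Mueller–Hinton II agar per CLSI guidelines. Aqueous test solutions were added to liquid agar to give two dilution series across 6.25–400 µg/mL. Solidified plates were spot-inoculated with 2 µL aliquots to a final inoculum of 10^4 […]. […] Strains were standard S. aureus strains or hospital patient isolates typed MSSA/MRSA.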
# Escherichia coli [2] = experiment: microbe, parasite or virus in culture; conditions: ATCC 10538, read-out: IZ
# Staphylococcus aureus [3] = experiment: microbe, parasite or virus in culture; conditions: ATCC 29213, read-out: IZ
# Staphylococcus aureus [4] = experiment: Antibacterial activity against methicillin-resistant Staphylococcus aureus 19/04 isolates after 18 hrs; assay type: functional; how it was run: as §1
# Staphylococcus aureus [5] = experiment: Antibacterial activity against methicillin-susceptible Staphylococcus aureus 28/04 isolates after 18 hrs; assay type: functional; how it was run: as §1
# Bacillus subtilis [6] = experiment: microbe, parasite or virus in culture; conditions: ATCC 6633, read-out: IZ
# Staphylococcus aureus [7] = experiment: Antibacterial activity against methicillin-resistant Staphylococcus aureus 91/06 isolates after 18 hrs; assay type: functional; how it was run: as §1
# Staphylococcus aureus [8] = experiment: Antibacterial activity against methicillin-susceptible Staphylococcus aureus 38/05 isolates after 18 hrs; assay type: functional; how it was run: as §1
# Staphylococcus aureus [9] = experiment: Antibacterial activity against Staphylococcus aureus ATCC 6538P after 18 hrs; assay type: functional; how it was run: as §1
# Staphylococcus aureus [10] = experiment: Antibacterial activity against methicillin-resistant Staphylococcus aureus 46/05 isolates after 18 hrs; assay type: functional; how it was run: as §1
# Staphylococcus aureus [11] = experiment: Antibacterial activity against methicillin-resistant Staphylococcus aureus 53/05 isolates after 18 hrs; assay type: functional; how it was run: as §1
# Candida albicans [12] = experiment: Antimicrobial activity against Candida albicans ATCC 10231 at 5 ug/disk after 24 to 48 hrs by disc-diffusion method; assay type: functional, organism-based
# Staphylococcus aureus [13] = experiment: Antibacterial activity against methicillin-susceptible Staphylococcus aureus 98/06 isolates after 18 hrs; assay type: functional; how it was run: as §1
# Staphylococcus aureus [14] = experiment: Antibacterial activity against Staphylococcus aureus ATCC 25923 after 18 hrs; assay type: functional; conditions: ATCC 25923, 18 h; how it was run: as §1
# Staphylococcus aureus [15] = experiment: microbe, parasite or virus in culture; conditions: ATCC 25923, read-out: IZ
# Staphylococcus aureus [16] = experiment: Antibacterial activity against methicillin-resistant Staphylococcus aureus 92/06 isolates after 18 hrs; assay type: functional; how it was run: as §1
# Staphylococcus aureus [17] = experiment: Antibacterial activity against methicillin-susceptible Staphylococcus aureus 6/04 isolates after 18 hrs; assay type: functional; how it was run: as §1
# Staphylococcus aureus [18] = experiment: Antibacterial activity against methicillin-susceptible Staphylococcus aureus 72/05 isolates after 18 hrs; assay type: functional; how it was run: as §1
# Staphylococcus aureus [19] = experiment: Antibacterial activity against methicillin-susceptible Staphylococcus aureus 40/05 isolates after 18 hrs; assay type: functional; how it was run: as §1
# Staphylococcus aureus [20] = experiment: Antibacterial activity against methicillin-susceptible Staphylococcus aureus 14/04 isolates after 18 hrs; assay type: functional; how it was run: as §1
# Staphylococcus aureus [21] = experiment: Antibacterial activity against methicillin-susceptible Staphylococcus aureus 69/05 isolates after 18 hrs; assay type: functional; how it was run: as §1
# Staphylococcus aureus [22] = experiment: Antibacterial activity against methicillin-susceptible Staphylococcus aureus 3/04 isolates after 18 hrs; assay type: functional; how it was run: as §1
# Staphylococcus aureus [23] = experiment: Antibacterial activity against methicillin-resistant Staphylococcus aureus 29/04 isolates after 18 hrs; assay type: functional; how it was run: as §1
# Staphylococcus aureus [24] = experiment: Antibacterial activity against methicillin-resistant Staphylococcus aureus 1/04 isolates after 18 hrs; assay type: functional; how it was run: as §1
# Staphylococcus aureus [25] = experiment: Antibacterial activity against Staphylococcus aureus ATCC 29213 after 18 hrs; assay type: functional; conditions: ATCC 29213, 18 h; how it was run: as §1
# Staphylococcus aureus [26] = experiment: microbe, parasite or virus in culture; conditions: ATCC 6538P, read-out: IZ
# Staphylococcus aureus [27] = experiment: Antibacterial activity against methicillin-susceptible Staphylococcus aureus 42/05 isolates after 18 hrs; assay type: functional; how it was run: as §1
# Staphylococcus aureus [28] = experiment: Antibacterial activity against methicillin-resistant Staphylococcus aureus 48/05 isolates after 18 hrs; assay type: functional; how it was run: as §1
# Staphylococcus aureus [29] = experiment: Antibacterial activity against methicillin-resistant Staphylococcus aureus 56/05 isolates after 18 hrs; assay type: functional; how it was run: as §1
# [30] = tested on: Bordetella bronchiseptica; experiment: microbe, parasite or virus in culture; conditions: ATCC 4617, read-out: IZ
# Staphylococcus aureus [31] = experiment: Antibacterial activity against methicillin-susceptible Staphylococcus aureus 2/04 isolates after 18 hrs; assay type: functional; how it was run: as §1
# Staphylococcus aureus [32] = experiment: Antibacterial activity against methicillin-susceptible Staphylococcus aureus 102/06 isolates after 18 hrs; assay type: functional; how it was run: as §1
# Staphylococcus aureus [33] = experiment: Antibacterial activity against methicillin-resistant Staphylococcus aureus 47/05 isolates after 18 hrs; assay type: functional; how it was run: as §1
# Enterococcus hirae [34] = experiment: Antibacterial activity against Enterococcus hirae ATCC 10541 at 5 ug/disk after 24 to 48 hrs by disc-diffusion method; assay type: functional, organism-based
# Escherichia coli [35] = experiment: microbe, parasite or virus in culture; conditions: ATCC 25922, read-out: IZ
# Staphylococcus aureus [36] = experiment: Antibacterial activity against methicillin-resistant Staphylococcus aureus 93/06 isolates after 18 hrs; assay type: functional; how it was run: as §1
# Staphylococcus aureus [37] = experiment: Antibacterial activity against methicillin-resistant Staphylococcus aureus 54/05 isolates after 18 hrs; assay type: functional; how it was run: as §1
# Staphylococcus aureus [38] = experiment: Antibacterial activity against methicillin-resistant Staphylococcus aureus 83/05 isolates after 18 hrs; assay type: functional; how it was run: as §1
# Staphylococcus aureus [39] = experiment: microbe, parasite or virus in culture; conditions: NCTC 4163, read-out: IZ
# Staphylococcus aureus [40] = experiment: Antibacterial activity against Staphylococcus aureus NCTC 4163 after 18 hrs; assay type: functional; conditions: NCTC 4163, 18 h; how it was run: as §1
# Staphylococcus aureus [41] = experiment: Antibacterial activity against methicillin-susceptible Staphylococcus aureus 7/04 isolates after 18 hrs; assay type: functional; how it was run: as §1
# Staphylococcus aureus [42] = experiment: Antibacterial activity against methicillin-susceptible Staphylococcus aureus 65/05 isolates after 18 hrs; assay type: functional; how it was run: as §1
# Staphylococcus aureus [43] = experiment: Antibacterial activity against methicillin-susceptible Staphylococcus aureus 101/06 isolates after 18 hrs; assay type: functional; how it was run: as §1
# Pseudomonas aeruginosa [44] = experiment: microbe, parasite or virus in culture; conditions: NCTC 6749, read-out: IZ
# Staphylococcus aureus [45] = experiment: Antibacterial activity against methicillin-resistant Staphylococcus aureus 79/05 isolates after 18 hrs; assay type: functional; how it was run: as §1
# Staphylococcus aureus [46] = experiment: Antibacterial activity against methicillin-susceptible Staphylococcus aureus 4/04 isolates after 18 hrs; assay type: functional; how it was run: as §1
# Pseudomonas aeruginosa [47] = experiment: microbe, parasite or virus in culture; conditions: ATCC 15442, read-out: IZ
# Staphylococcus aureus [48] = experiment: Antibacterial activity against methicillin-resistant Staphylococcus aureus 55/05 isolates after 18 hrs; assay type: functional; how it was run: as §1
# Staphylococcus aureus [49] = experiment: Antibacterial activity against methicillin-susceptible Staphylococcus aureus 49/05 isolates after 18 hrs; assay type: functional; how it was run: as §1
# Escherichia coli [50] = experiment: Antibacterial activity against Escherichia coli ATCC […] at 10 ug/disk after 24 to 48 hrs by disc-diffusion method; assay type: functional, organism-based
# Staphylococcus aureus [51] = experiment: Antibacterial activity against Staphylococcus aureus NCTC 4163 at 10 ug/disk after 24 to 48 hrs by disc-diffusion method; assay type: functional, organism-based
# Staphylococcus aureus [52] = experiment: Antibacterial activity against Staphylococcus aureus ATCC 25923 at 10 ug/disk after 24 to 48 hrs by disc-diffusion method
# Pseudomonas aeruginosa [53] = experiment: Antibacterial activity against Pseudomonas aeruginosa NCTC 6749 at 10 ug/disk after 24 to 48 hrs by disc-diffusion method; assay type: functional, organism-based
# Bacillus subtilis [54] = experiment: Antibacterial activity against Bacillus subtilis ATCC 6633 at 10 ug/disk after 24 to 48 hrs by disc-diffusion method; assay type: functional, organism-based
# Candida albicans [55] = experiment: microbe, parasite or virus in culture; conditions: ATCC 10231, read-out: IZ
# Enterococcus hirae [56] = experiment: Antibacterial activity against Enterococcus hirae ATCC 10541 at 10 ug/disk after 24 to 48 hrs by disc-diffusion method
# Staphylococcus aureus [57] = experiment: Antibacterial activity against Staphylococcus aureus ATCC 6538P at 10 ug/disk after 24 to 48 hrs by disc-diffusion method
# Pseudomonas aeruginosa [58] = experiment: Antibacterial activity against Pseudomonas aeruginosa ATCC […] at 10 ug/disk after 24 to 48 hrs by disc-diffusion method; assay type: functional, organism-based
# Staphylococcus aureus [59] = experiment: Antibacterial activity against Staphylococcus aureus ATCC 29213 at 10 ug/disk after 24 to 48 hrs by disc-diffusion method; assay type: functional, organism-based
# [60] = tested on: Bordetella bronchiseptica; experiment: Antibacterial activity against Bordetella bronchiseptica ATCC 4617 at 10 ug/disk after 24 to 48 hrs by disc-diffusion method; assay type: functional, organism-based
# Escherichia coli [61] = experiment: Antibacterial activity against Escherichia coli ATCC […] at 10 ug/disk after 24 to 48 hrs by disc-diffusion method; assay type: functional, organism-based
smiles,measurement,setting,value
O=C(O)c1cn(C2CC2)c2cc(N3CCNCC3)c(F)cc2c1=O [CIPROFLOXACIN],MIC,Staphylococcus aureus [1],0.5 µg/mL
same,zone of inhibition at 5 µg/disc,Escherichia coli [2],34 mm
same,zone of inhibition at 5 µg/disc,Staphylococcus aureus [3],22 mm
same,MIC,Staphylococcus aureus [4],64 µg/mL
same,MIC,Staphylococcus aureus [5],1 µg/mL
same,zone of inhibition at 5 µg/disc,Bacillus subtilis [6],40 mm
same,MIC,Staphylococcus aureus [7],> 128 µg/mL
same,MIC,Staphylococcus aureus [8],0.25 µg/mL
same,MIC,Staphylococcus aureus [9],0.5 µg/mL
same,MIC,Staphylococcus aureus [10],64 µg/mL
same,MIC,Staphylococcus aureus [11],128 µg/mL
same,Activity,Candida albicans [12],inactive
same,MIC,Staphylococcus aureus [13],0.25 µg/mL
same,MIC,Staphylococcus aureus [14],0.5 µg/mL
same,zone of inhibition at 5 µg/disc,Staphylococcus aureus [15],26 mm
same,MIC,Staphylococcus aureus [16],8 µg/mL
same,MIC,Staphylococcus aureus [17],0.25 µg/mL
same,MIC,Staphylococcus aureus [18],0.25 µg/mL
same,MIC,Staphylococcus aureus [19],0.5 µg/mL
same,MIC,Staphylococcus aureus [20],1 µg/mL
same,MIC,Staphylococcus aureus [21],2 µg/mL
same,MIC,Staphylococcus aureus [22],0.25 µg/mL
same,MIC,Staphylococcus aureus [23],64 µg/mL
same,MIC,Staphylococcus aureus [24],64 µg/mL
same,MIC,Staphylococcus aureus [25],0.5 µg/mL
same,zone of inhibition at 5 µg/disc,Staphylococcus aureus [26],28 mm
same,MIC,Staphylococcus aureus [27],2 µg/mL
same,MIC,Staphylococcus aureus [28],128 µg/mL
same,MIC,Staphylococcus aureus [29],32 µg/mL
same,zone of inhibition at 5 µg/disc,[30],31 mm
same,MIC,Staphylococcus aureus [31],> 4 µg/mL
same,MIC,Staphylococcus aureus [32],0.5 µg/mL
same,MIC,Staphylococcus aureus [33],128 µg/mL
same,Activity,Enterococcus hirae [34],inactive
same,zone of inhibition at 5 µg/disc,Escherichia coli [35],35 mm
same,MIC,Staphylococcus aureus [36],128 µg/mL
same,MIC,Staphylococcus aureus [37],128 µg/mL
same,MIC,Staphylococcus aureus [38],32 µg/mL
same,zone of inhibition at 5 µg/disc,Staphylococcus aureus [39],26 mm
same,MIC,Staphylococcus aureus [40],0.5 µg/mL
same,MIC,Staphylococcus aureus [41],2 µg/mL
same,MIC,Staphylococcus aureus [42],0.5 µg/mL
same,MIC,Staphylococcus aureus [43],0.25 µg/mL
same,zone of inhibition at 5 µg/disc,Pseudomonas aeruginosa [44],26 mm
same,MIC,Staphylococcus aureus [45],128 µg/mL
same,MIC,Staphylococcus aureus [46],0.25 µg/mL
same,zone of inhibition at 5 µg/disc,Pseudomonas aeruginosa [47],26 mm
same,MIC,Staphylococcus aureus [48],128 µg/mL
same,MIC,Staphylococcus aureus [49],0.25 µg/mL
Clc1ccc(COC(Cn2ccnc2)c2ccc(Cl)cc2Cl)c(Cl)c1 (stereo unspecified) [MICONAZOLE],Activity,Escherichia coli [50],inactive
same,Activity,Staphylococcus aureus [51],inactive
same,Activity,Staphylococcus aureus [52],inactive
same,Activity,Pseudomonas aeruginosa [53],inactive
same,Activity,Bacillus subtilis [54],inactive
same,zone of inhibition at 10 µg/disc,Candida albicans [55],20 mm
same,Activity,Enterococcus hirae [56],inactive
same,Activity,Staphylococcus aureus [57],inactive
same,Activity,Pseudomonas aeruginosa [58],inactive
same,Activity,Staphylococcus aureus [59],inactive
same,Activity,[60],inactive
same,Activity,Escherichia coli [61],inactive
